Experimental data from article PMC11529803 (Medicinal chemistry research : an international journal for …, 2024).
Structures can show the parent of a compound that is named as a salt. Blank lines part the entries; values can stand above or below the molecule they belong to.

Legend:
[1] = In vivo metabolism and pharmacokinetics of LH708; set-up: species or system Slc3a1 KO male mice
[2] = system: Slc3a1-knockout mouse model of cystinuria; conditions: after oral gavage; cited from earlier work
[3] = cited from earlier work
[4] = L-cystine crystallization inhibition assay; conditions: for EC50 relative to parent LH708: metabolites of LH708
Method in brief: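 Supersaturated L-cystine solution was held with test compound over a concentration range for 72 h at 20 °C, then centrifuged at 14,000 rpm for 10 min at room temperature. Supernatant was diluted 10-fold in water and run in triplicate: potassium cyanide in PBS pH 7.4, 25 min shaking, then sodium nitroprusside, with absorbance read at 530 nm. Cystine was read off a standard curve; EC50 came from nonlinear regression.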

[5] = Crystal growth inhibition by in situ atomic force microscopy; conditions: in situ AFM on {0001} growth hillocks
Method in brief: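 Real-time in situ AFM in a fluid cell on hexagonal L-cystine crystals grown from aqueous supersaturated solution (pH 6.3), filtered and air-dried. Surface regenerated for 20 min by flowing supersaturated 2 mM cystine at 20 mL/h. Velocities of {1010} steps on the {0001} basal plane were measured without inhibitor (Vo), then with test compound at 15, 30 and 45 µM under identical conditions.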

plasma half-life ([1]; after LH708 single dose 150 μmol/kg): ~ 10 min
main metabolic pathway ([1]; single iv or oral dose of LH708, plasma and urine): disulfide exchange
SMILES: CN1CCN(C(=O)[C@@H](N)CSSC[C@H](N)C(=O)N2CCN(C)CC2)CC1 [Compound 2, L-cystine bis(N′-methylpiperazide)]
prevention of L-cystine stone formation [2]: active
chemical and metabolic stability compared with L-CDME (1) [3]: chemically and metabolically more stable

EC50 relative to parent LH708 [4]: ≤ 2 fold
SMILES: N[C@@H](CSSC[C@H](N)C(=O)N1CCNCC1)C(=O)N1CCNCC1 [Compound 3a, L-Cystine bis(piperazide) tetrahydrochloride]
L-cystine crystal growth inhibition (step roughening and decrease of {1010} step velocity) [5]: less effective than the other two compounds

SMILES: Cl.Cl.Cl.Cl.N[C@@H](CSSC[C@H](N)C(=O)N1CCN(c2ccccc2)CC1)C(=O)N1CCN(c2ccccc2)CC1 [Compound 3e, L-Cystine bis(N′-phenylpiperazide) tetrahydrochloride]
decrease in L-cystine crystallization inhibition activity ([4]; relative to LH708 (N4-methyl)): > 10 fold

SMILES: Cl.Cl.Cl.Cl.N[C@@H](CSSC[C@H](N)C(=O)N1CCCC12CCNCC2)C(=O)N1CCCC12CCNCC2 [Compound 3j, L-Cystine bis(1,8-diazaspiro[4.5]decan-1-yl) tetrahydrochloride]
reduction in L-cystine crystallization inhibition ([4]; relative to structure isomer 3i): ~5 fold

SMILES: Cl.Cl.N[C@@H](CSSC[C@H](N)C(=O)NCCN1CCCC1=O)C(=O)NCCN1CCCC1=O [Compound 4e, L-Cystine bis(N′-pyrrolidin-2-one ethyleneamide) dihydrochloride]
L-cystine crystallization inhibition activity (in words) [4]: lost almost all of its crystallization inhibition activity

EC50 relative to parent LH708 [4]: ≤ 2 fold
SMILES: CN1CCN(C(=O)[C@@H](N)CSSC[C@H](N)C(=O)O)CC1.Cl.Cl.Cl [Compound 25, S-(((R)-2-Amino-3-(4-methylpiperazin-1-yl)-3-oxopropyl)thio)-L-cysteine trihydrochloride]
